PTEN del growth: suppresses growth of cells with PTEN deletion. HCT116 PTEN-null viability, CellTiter-Glo, 60 h; hits give low values. actives 1.2% (n = 140,000). AID 827. viability, % at 10 µM;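 active = viability at or below a set limit, 4 SD under the median of all tested compounds, cut at about 3.7% in these data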;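 note: PTEN knockout HCT116 line with beta catenin targeted HCT116 as companion control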
HUVEC inhibit: blocks proliferation of human endothelial cells; actives 1.1% (n = 86,000); AID 648; viability, % at 10 µM (by protocol); HUVEC proliferation, CellTiter-Glo luminescence, 72 h; hits give low values;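 active = viability at or below 30%; inactive = viability above 30%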;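 note: 100% = median luminescence of DMSO-only cell control wells on each plate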
H69AR inhibit: blocks growth of human H69AR lung tumor cells | H69AR lung tumor viability, ATP luminescence, 72 h; hits give low values | viability, % at 10 µM | actives 6% (n = 85,000) | AID 598;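 active = viability at or below 40%; inactive = viability above 40%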;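 note: multidrug resistant small cell line overexpressing MRP-1 efflux transporter; 100% = mean luminescence of untreated control wells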
bCat KO growth: beta-catenin-lacking colon tumor cell growth suppression. HCT116 beta-catenin knockout viability, CellTiter-Glo, 60 h; hits give low values. viability, % at 10 µM. actives 1.5% (n = 140,000);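 active = viability at or under a set limit, the compound median less 4 SD, cut at about 6% in these data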;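 note: 0% = Hyamine 1622 control at 20 µM and 100% = untreated cell control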
Lung fibro prol: blocks proliferation of human lung fibroblasts; actives 1.1% (n = 85,000); LL 47 human lung fibroblast viability, ATP luminescence; hits give low values; viability, % at 10 µM;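 active = viability at or below 50% in the single dose screen; inactive = viability above 50%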;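 note: compound exposure lasted 72 h before the ATP readout; 100% = median luminescence of untreated cell-only wells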
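Test system: LL 47 human lung fibroblasts; Quantity: 1,150 cells/well; Buffer or medium: IMEM plus 15% FBS; Dosing: tenfold compound dosing solution, DMSO at 0.1%; Timing: overnight cell rest, 72 h compound treatment at 37 °C; Detection: ATP-based CellTiter-Glo luminescent readout; Read-out basis: viability percentage against median untreated-cell control; Controls: cell-only wells, no compound.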
Active calls of the source: *; . = no result shown. Many of the other results were omitted from the sample, so hits are more common in it than they were.

SMILES | PTEN del growth | HUVEC inhibit | H69AR inhibit | bCat KO growth | Lung fibro prol
CCOC(=O)N1CCC(NC(=O)c2cc(C)c3c(C)nn(-c4ccccc4)c3n2)CC1 | 103.6 | 85.3 | 21.8* | 100.2 | 95.3
CS(=O)(=O)c1nc(-c2cccs2)cc(C(F)(F)F)n1 | 1.3* | 53.8 | 1.5* | 3.3* | 13.5*
CCn1c(C)nc2cc(C(=O)N/N=C/c3ccc(OC)c(O)c3)ccc21 | 100.7 | . | . | 90.3 | .
N=c1c2c(-c3ccccc3)c(-c3ccccc3)n(Cc3ccco3)c2ncn1Cc1ccccc1 | 1.9* | 2.1* | 9.9* | 1.1* | 31.8*
Cc1cc(-n2c(C)cc(C(=S)N3CCOCC3)c2C)ccc1Br | 57.3 | . | . | 47.2 | .
COc1ccc(/C=C2\COc3ccccc3C2=O)cc1OC | 1.1* | . | . | 1.6* | .
COC(=O)/C(=C(/F)Sc1cc(C)c(O)c(C)c1)C(F)(F)F | 77.6 | 23.1* | 2.7* | 80.2 | 9.3*
CCCc1nc(NCC2CCCO2)c2nnn(Cc3ccccc3)c2n1 (centres undefined) | 83.9 | 91.6 | 94.9 | 89.1 | 82.7
Cc1cccn2c(=O)c3cc(C(=O)NC(C)c4ccccc4)c(=N)n(CCCn4ccnc4)c3nc12 (centres undefined) | . | 64.7 | 11.8* | . | 68.3
Cc1ccc2nc(/C(C#N)=C\c3ccc(Oc4ccc(C(F)(F)F)cc4[N+](=O)[O-])cc3)[nH]c2c1 | 28.3 | . | . | 39.0 | .
CN1CCN(Cc2ccc(OCc3ccccc3)cc2)CC1 | 95.5 | 98.1 | 89.5 | 89.2 | .
CCOc1ccccc1C1C(C(=O)OC)=C(N)OC2=C1C(=O)CCC2 (centres undefined) | 104.4 | 110.5 | 86.4 | 96.5 | 102.1
CCN1CCN(Cc2ccc(OCc3ccccc3)cc2)CC1 | 1.2* | 84.6 | 87.5 | 1.0* | 93.0
CCC(NC(=O)N(Cc1ccccc1)Cc1ccc2c(c1)OCO2)(C(F)(F)F)C(F)(F)F | 89.9 | 84.6 | 36.7* | 91.9 | 98.9
COc1ccc(C(=O)Cc2ccc(OC)c(OC)c2)c(OC)c1 | 97.5 | 106.1 | 105.4 | 89.6 | 102.4
C=CCN1C(=O)/C(=C/c2ccc(N(C)C)cc2)S/C1=N\c1nnc(CC)s1 | 73.4 | 63.3 | 26.4* | 76.1 | 86.5
Cc1cc(NC(=O)CC2CCCC2)n(-c2nc3ccccc3[nH]2)n1 | 15.2 | 59.3 | 28.7* | 13.9 | .
O=C1COc2ccc(C(=O)c3ccccc3C(=O)O)cc2N1 | 102.2 | . | . | 104.4 | .
CCN1CCN(C(c2ccccn2)c2c(NC(=O)c3ccccc3)sc(C)c2C)CC1 (centres undefined) | 60.5 | . | . | 66.7 | .
Fc1cccc(Cl)c1CSc1nnnn1-c1ccc2c(c1)OCO2 | 71.6 | 88.6 | 15.4* | 63.3 | 92.5
O=C(Oc1ccccc1-c1nnco1)c1ccc(Cl)cc1 | 87.8 | 98.2 | 43.3 | 55.4 | 33.9*
CCC(=O)n1nc(-c2ccc(Cl)cc2)nc1NCc1ccccc1 | 10.1 | 45.2 | 17.0* | 9.6 | 51.7
Cc1nn(-c2cc(N3CCOCC3)ccc2[N+](=O)[O-])c(=O)c2ccccc12 | 97.8 | 90.8 | 100.5 | 98.3 | 95.9
C/C(CCC12CC3CC(CC(C3)C1)C2)=N\NC(N)=S | 51.6 | 65.8 | 12.9* | 31.1 | 72.7
O=C(CN1N=C(c2ccccc2)CCC1=O)NCc1ccco1 | 105.7 | . | . | 94.1 | .
SMILES | PTEN del growth | HUVEC inhibit | H69AR inhibit | bCat KO growth | Lung fibro prol
Cc1ccc2sc(NNC(=O)c3cc(-c4cccs4)nc4ccccc34)nc2c1C | 4.3 | . | . | 4.8* | .
Cc1ccc(NC2=C(CC(=O)O)C(c3ccccc3)N(c3ccc(C)cc3)C2=O)cc1 (centres undefined) | 43.0 | . | . | 52.8 | .
CC(CCc1ccccc1)NC(=O)c1nnc(Cc2ccc(Cl)cc2)o1 (centres undefined) | 92.4 | 103.2 | 89.8 | 71.1 | 96.2
O=C(Nc1ccc(Cl)cc1)N1CCCN(Cc2ccc(F)cc2)C1 | 0.7* | 65.9 | 38.7* | 0.6* | 29.3*
CCCCCn1c(=NC(=O)c2ccco2)c(C(=O)OCC)cc2c(=O)n3ccccc3nc21 | 75.6 | 91.5 | 27.0* | 77.5 | 89.2
COC(=O)CSC1=C(C#N)C(c2ccccc2)CC(=O)N1 (centres undefined) | 62.7 | 82.8 | 40.9 | 68.8 | 92.8
CCOC(=O)c1cc2sccc2n1CC(=O)Nc1ccc2c(c1)OCCO2 | 80.6 | 94.1 | 38.4* | 92.8 | 91.5
O=C(NCC1OCCc2ccccc21)c1ccc(NC(=O)c2ccc(Cl)cc2Cl)cc1 (centres undefined) | 1.9* | . | . | 4.9* | .
CC(C)Cn1c(CCCNC(=O)c2ccc(F)cc2)nc2ccccc21 | 93.6 | 100.1 | 69.9 | 83.1 | 106.4
O=C(Nc1ncnc2sc3c(c12)CCCCC3)c1ccc(F)cc1 | 56.9 | 81.3 | 39.6* | 54.8 | 74.3

Assay outcomes (PubChem)
